Several values for one entry are separate records, joined by “and”; a condition that tells them apart may be missing. Identical values can stand only once.
Experiments:
[1] = molecular target: T1, 5-hydroxytryptamine receptor 1A (Rattus norvegicus, UniProt P19327); assay: Binding affinity of 5-hydroxytryptamine 1A receptor using [3H]-8-OH-DPAT as radioligand.
T1 sequence (P19327 whole entry): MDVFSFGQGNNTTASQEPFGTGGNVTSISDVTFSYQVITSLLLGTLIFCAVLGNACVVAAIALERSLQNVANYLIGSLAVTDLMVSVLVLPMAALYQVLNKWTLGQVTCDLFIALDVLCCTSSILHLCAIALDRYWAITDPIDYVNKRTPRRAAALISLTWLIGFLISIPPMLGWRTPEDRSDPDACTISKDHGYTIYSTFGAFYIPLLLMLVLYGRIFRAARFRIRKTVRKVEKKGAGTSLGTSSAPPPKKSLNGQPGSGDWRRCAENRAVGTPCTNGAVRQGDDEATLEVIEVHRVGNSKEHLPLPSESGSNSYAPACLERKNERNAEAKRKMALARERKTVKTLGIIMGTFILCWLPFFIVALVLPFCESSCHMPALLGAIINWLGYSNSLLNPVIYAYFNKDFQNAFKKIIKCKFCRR
In short: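 Membranes from cortex and hippocampus of male Sprague-Dawley rats, pooled from at least six rats, preincubated with 10 µM pargyline. Assay used 2 nM [3H]-8-OH-DPAT, test compound at 1-300 nM and 5 mg/mL tissue in 50 mM Tris-HCl with 4.0 mM CaCl2 and 5.7 mM ascorbate, pH 7.5. Incubated 10 min at 37 °C, filtered on GF/B, scintillation counted.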

[2] = molecular target: T2, Dopamine receptor (Rattus norvegicus) (UniProt P25115+P19020+P30729+P18901+P61169); assay: Effect of accumulation of DOPA in rat striatum at the dose of 32 umol/kg; type: functional, tissue-based
In short: (§1)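 Test compound given sc in 0.9% NaCl. NSD 1015 (287 µmol/kg sc) given 30 min later to inhibit aromatic L-amino acid decarboxylase; rats decapitated after a further 30 min. Hippocampus and striatum stored at -40 °C for up to 1 week. Perchloric acid homogenates with α-methyl-5-hydroxytryptophan internal standard; 5-HTP and DOPA measured by HPLC-EC. Percent of control, means ± SEM; ANOVA with Tukey test.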

[3] = molecular target: T3, 5-hydroxytryptamine receptor 1A (Rattus norvegicus) (UniProt P19327); assay: Effect of 5-HT accumulation in rat hippocampus at the dose of 32 umol/kg (p<0.01); type: functional, tissue-based; in short: as §1
T3 sequence (whole entry): T1 sequence (P19327 whole entry)

Rattus norvegicus [4] = species on record: Rattus norvegicus; assay: Ability to inhibit cage leaving response; type: functional
In short: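 Normal rats given compound sc in saline, housed two per cage. Cage grid covers removed 12 min after injection; rats leaving the cage during the following 12 min were counted and reported as number leaving out of number tested.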

[5] = molecular target: T3, 5-hydroxytryptamine receptor 1A (Rattus norvegicus); assay: Induction of clear-cut 5-HT motor syndrome in normal rats at the dose of 32 micro mol/kg; type: functional
Rattus norvegicus [6] = assay: Ability to produce 5-HT motor syndrome in normal rats at the dose of 3.2 micro mol/kg; type: functional
[7] = molecular target: T3, 5-hydroxytryptamine receptor 1A (Rattus norvegicus); assay: 5-HT (serotonin) turnover in rat hippocampus (p<0.05); type: functional, tissue-based
In short: (§2)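 Rats dosed sc (screening dose typically 32 µmol/kg, in 0.9% NaCl, 2 mL/kg); decapitated 5-10 min after the 30-min rating, […]. Hippocampus dissected and frozen. 5-HIAA/5-HT ratio measured by HPLC with electrochemical detection (+0.85 V) after perchloric acid homogenisation. Reported as percent of saline control, mean ± SEM, n = 4-6 per group; ANOVA with Tukey test.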

[8] = molecular target: T2, Dopamine receptor (Rattus norvegicus); assay: Dopamine (DA) turnover in rat corpus striatum; type: functional, tissue-based
In short: (§3)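 Rats given compound sc in 0.9% NaCl (screening dose typically 32 µmol/kg); decapitated about 30 min after dosing. Hippocampus and corpus striatum dissected and frozen. Perchloric acid homogenates analysed by HPLC with electrochemical detection. Turnover taken as 5-HIAA/5-HT or DOPAC/DA, expressed as percent of saline control. Means ± SEM; n = 5-7 controls, 4-6 treated. ANOVA with Tukey test.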

[9] = molecular target: T3, 5-hydroxytryptamine receptor 1A (Rattus norvegicus); assay: Number of rats displaying the 5-HT syndrome or leaving the cage out of the number of rats tested; type: functional
[10] = molecular target: T3, 5-hydroxytryptamine receptor 1A (Rattus norvegicus); assay: Induction of clear-cut 5-HT motor syndrome in reserpine (5 mg/kg, sc) pretreated rats at the dose of 32 micro mol/kg; type: functional, organism-based
Rattus norvegicus [11] = assay: Effect of accumulation of DOPA in rat striatum at the dose of 0.32 umol/kg; type: functional
In short: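 Compound given sc in saline, then NSD 1015 (287 µmol/kg sc) to block aromatic L-amino acid decarboxylase 30 min later. Rats decapitated after another 30 min. Striatum stored at -40 °C for up to 1 week. DOPA quantified by HPLC-EC with α-methyl-5-hydroxytryptophan as internal standard. Reported as percent of control, mean ± SEM (n = 5-6 treated, 15 control); ANOVA with Tukey test.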

Rattus norvegicus [12] = assay: Effect of accumulation of DOPA in rat striatum at the dose of 1.0 umol/kg; type: functional; in short: as §1
Rattus norvegicus [13] = assay: Effect of 5-HT accumulation in rat hippocampus at the dose of 0.32 umol/kg (p<0.01); type: functional; in short: as §1
Rattus norvegicus [14] = assay: Effect of 5-HT accumulation in rat hippocampus at the dose of 1.0 umol/kg (p<0.01); type: functional; in short: as §1
Rattus norvegicus [15] = assay: Effect of DOPA accumulation in rat striatum at the dose of 0.32 umol/kg (p<0.01); type: functional; in short: as §1
Rattus norvegicus [16] = assay: Effect of DOPA accumulation in rat striatum at the dose of 1.0 umol/kg (p<0.01); type: functional; in short: as §1
Rattus norvegicus [17] = assay: Induction of clear-cut 5-HT motor syndrome in reserpine (5 mg/kg, sc) pretreated rats at the dose of 1.0 micro mol/kg; type: functional
[18] = molecular target: T3, 5-hydroxytryptamine receptor 1A (Rattus norvegicus); assay: 5-HT (serotonin) turnover in rat hippocampus (p<0.01); type: functional, tissue-based; in short: as §2
Rattus norvegicus [19] = assay: Change in body temperature of rats upon administration after 30 minutes (p<0.01); type: functional
In short: (§4)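 Colonic temperature taken with an electrical thermometer probe 3.5 cm deep, before and 30 min after sc injection in saline. Change reported in °C as mean ± SEM; animal numbers as in the cage-leaving test. ANOVA with Tukey test.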

Rattus norvegicus [20] = assay: Induction of clear-cut 5-HT motor syndrome in normal rats at the dose of 1.0 micro mol/kg
Rattus norvegicus [21] = species on record: Rattus norvegicus; assay: 5-HT (serotonin) turnover in rat hippocampus (p<.005); type: functional; in short: as §3
Rattus norvegicus [22] = assay: Antagonistic effect on 5-HT syndrome or behavior of rat at the dose of 32 umol/kg with saline; type: functional
In short: (§5)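 Compound (32 µmol/kg sc) or saline injected 10 min before (R)-8-OH-DPAT (1.0 µmol/kg sc). Flat body posture, forepaw treading and hindlimb abduction scored during 30 min of observation. Results as number of rats showing the behaviour out of number tested; Fisher's exact probability test.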

Rattus norvegicus [23] = assay: Antagonistic effect on 5-HT syndrome or behavior of rat induced by (R)-8-hydroxy-DPAT at the dose of 32 and 1.0 umol/kg; type: functional; in short: as §5
Rattus norvegicus [24] = assay: Antagonistic effect on body temperature of rat induced by (R)-1 at the dose of 32 and 1.0 umol/kg of compound (R)-1; type: functional
In short: (§6)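 Compound (32 µmol/kg sc) or saline injected 10 min before (R)-8-OH-DPAT (1.0 µmol/kg sc). Colonic temperature taken before injection and 30 min later; result is the change from the preinjection value. One-way ANOVA with Tukey HSD test.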

Rattus norvegicus [25] = assay: Antagonistic effect on body temperature of rat induced by (R)-1 at the dose of 32 umol/kg with saline; type: functional; in short: as §6
Rattus norvegicus [26] = assay: Induction of clear-cut 5-HT motor syndrome in normal rats at the dose of 30 micro mol/kg; type: functional
Rattus norvegicus [27] = species on record: Rattus norvegicus; assay: Dopamine (DA) turnover in rat corpus striatum (p<0.05); type: functional; in short: as §3
Rattus norvegicus [28] = assay: Effect of 5-HT accumulation in rat hippocampus at the dose of 32 umol/kg; type: functional; in short: as §1
Rattus norvegicus [29] = assay: Induction of clear-cut 5-HT motor syndrome in normal rats at the dose of 32 uM/Kg; type: functional
[30] = molecular target: T3, 5-hydroxytryptamine receptor 1A (Rattus norvegicus); assay: Antagonistic effect on 5-HT syndrome or behavior of rat induced by (R)-1 at the dose of 32 and 1.0 umol/kg of compound (R)-1; type: functional; in short: as §5
[31] = molecular target: T3, 5-hydroxytryptamine receptor 1A (Rattus norvegicus); assay: 5-HT (serotonin) turnover in rat hippocampus; type: functional, tissue-based; in short: as §3
Rattus norvegicus [32] = assay: Change in body temperature of rats upon administration after 30 minutes; type: functional; in short: as §4
Rattus norvegicus [33] = assay: Effect of accumulation of DOPA in rat striatum at the dose of 0.32 umol/kg (p<0.01); type: functional; in short: as §1
Rattus norvegicus [34] = assay: Induction of clear-cut 5-HT motor syndrome in reserpine (5 mg/kg, sc) pretreated rats at the dose of 10 micro mol/kg; type: functional
Rattus norvegicus [35] = assay: Induction of clear-cut 5-HT motor syndrome in normal rats at the dose of 10 micro mol/kg; type: functional
Rattus norvegicus [36] = assay: Effect of DOPA accumulation in rat striatum at the dose of 32 umol/kg (p<0.1); type: functional; in short: as §1

Work on `CCCN(CCC)[C@@H]1CCc2cccc(CO)c2C1` yielded a Ki [1] of 23 nM, an Accumulation [2] of 125 and an Accumulation [3] of 47. It also gave a Cage leaving (Rattus norvegicus [4]) of 4, a Behavioral effect [5] of 4 and an Effect (Rattus norvegicus [6]) of 4. The Turnover [7] was 74 and 85, the Turnover [8] was 93 and 88 and the No. of rats [9] was 0. It also gave a Behavioral effect [10] of 4.

For `CCCN(CCC)[C@@H]1CCc2cccc(O)c2C1`, the Accumulation (Rattus norvegicus [11]) was 106, the Accumulation (Rattus norvegicus [12]) was 98 and the Accumulation (Rattus norvegicus [13]) was 44. For the same compound, the Accumulation (Rattus norvegicus [14]) was 45, the Accumulation (Rattus norvegicus [15]) was 106 and the Accumulation (Rattus norvegicus [16]) was 98. The Behavioral effect (Rattus norvegicus [17]) was 15, the Turnover [18] was 66 and the Turnover [8] was 96. The Temperature (Rattus norvegicus [19]) was -2.6, the No. of rats [9] was 42 and the Behavioral effect (Rattus norvegicus [20]) was 42.

Compound `CCCN(CCC)[C@@H]1CCc2cccc(C)c2C1` has an Accumulation [2] of 86, an Accumulation [3] of 54 and a Behavioral effect [5] of 4. It also gave a Turnover (Rattus norvegicus [21]) of 69, a Turnover [8] of 88 and a Temperature (Rattus norvegicus [19]) of -2.1. For the same compound, the No. of rats [9] was 0 and the Behavioral effect [10] was 0.

`CCCN(CCC)[C@H]1CCc2c(F)ccc(O)c2C1` showed an Effect (Rattus norvegicus [22]) of 0, an Effect (Rattus norvegicus [23]) of 0 and a Temperature (Rattus norvegicus [24]) of -0.76. The Temperature (Rattus norvegicus [25]) was -0.02.

For `CCCN(CCC)[C@@H]1CCc2cccc(OC)c2C1`, the Behavioral effect (Rattus norvegicus [26]) was 4, the Turnover [18] was 66 and the Turnover (Rattus norvegicus [27]) was 70. It also gave a Temperature (Rattus norvegicus [19]) of -1.5 and a No. of rats [9] of 0.

`CCCN(CCC)[C@H]1CCc2cccc(C(=O)c3ccccc3)c2C1` was tested, and the Ki [1] was 16 nM, the Accumulation [2] was 83 and the Accumulation (Rattus norvegicus [28]) was 95. The Behavioral effect (Rattus norvegicus [29]) was 0, the Effect [30] was 4 and the Turnover [31] was 112. It also gave a Turnover [8] of 88, a Temperature (Rattus norvegicus [24]) of -3.03 and a Temperature (Rattus norvegicus [32]) of 0.13. The No. of rats [9] was 2.

Compound `CCCN(CCC)[C@H]1CCc2cccc(O)c2C1` has an Accumulation (Rattus norvegicus [33]) of 94, an Accumulation (Rattus norvegicus [15]) of 94 and a Behavioral effect (Rattus norvegicus [34]) of 5. It also gave a Behavioral effect (Rattus norvegicus [35]) of 4, a Turnover [7] of 72 and a Turnover [8] of 106. It also gave a Temperature (Rattus norvegicus [19]) of -2 and a No. of rats [9] of 0.

`C#Cc1cccc2c1C[C@H](N(CCC)CCC)CC2` was tested, and the Ki [1] was 22 nM, the Accumulation [2] was 59 and the Accumulation [3] was 43. For the same compound, the Behavioral effect [5] was 4, the Turnover [18] was 73 and the Turnover [8] was 78. It also gave a Temperature (Rattus norvegicus [19]) of -1.6, a No. of rats [9] of 0 and a Behavioral effect [10] of 4. The Accumulation (Rattus norvegicus [36]) was 50.
